This note sets out measurements from ChEMBL document CHEMBL3244350, “Antitumor and antiinflammatory agents: N-benzoyl-protected cyanomethyl esters of amino acids” (J Med Chem, 1979).

Common to all, as to assay type: functional
Common to all, as to settings: route intraperitoneal

For experiment [1], the system named is Mus musculus. Kind of experiment: Antitumor activity against mouse P388 cells allografted in DBA/2 mouse assessed as host survival on day 7 at 20 mg/kg, ip qd for 2 weeks. In short, it runs like this:
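P388 leukemia in male DBA/2 mice (20 g): 10⁶ cells implanted on day 0. Compounds were given ip at 20 (mg/kg)/day for 2 weeks. Survival was expressed as T/C by the NIH protocol; T/C > 120 counted as significant. 5-Fluorouracil was the internal standard.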

Experiment [2] deals with Mus musculus. Description: Antitumor activity against mouse P388 cells allografted in DBA/2 mouse assessed as tumor growth inhibition at 20 mg/kg, ip qd for 2 weeks (reference value: 100%). In a few lines: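 DBA/2 male mice (20 g) implanted with 10^6 P-388 cells on day 0, then dosed ip at 20 mg/kg/day for 2 weeks. T/C computed by the NIH protocol; T/C ≥120 counted as significant. 5-Fluorouracil served as internal standard.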

Experiment [3] has as its system Mus musculus. Kind of experiment: Antiinflammatory activity in CF1 mouse assessed as inhibition of carrageenan-induced paw edema at 20 mg/kg, ip administered 3 hrs and 30 mins prior to carrageenan-challenge measured after 3 hrs (reference value: 0%). (Carrageenan injected into the paw causes an acute inflammation.)
Experiment [4] deals with Mus musculus. Description: Antiinflammatory activity in CF1 mouse assessed as increase in foot weight at 20 mg/kg, ip administered 3 hrs and 30 mins prior to carrageenan-challenge measured after 3 hrs (reference value: 97 +/- 10 mg).
For experiment [5], the system named is Mus musculus. Description: Antiinflammatory activity in CF1 mouse assessed as increase in foot weight at 10 mg/kg, ip administered 3 hrs and 30 mins prior to carrageenan-challenge measured after 3 hrs (reference value: 97 +/- 10 mg).
The test system of experiment [6] is Mus musculus. Kind of experiment: Antiinflammatory activity in CF1 mouse assessed as inhibition of carrageenan-induced paw edema at 10 mg/kg, ip administered 3 hrs and 30 mins prior to carrageenan-challenge measured after 3 hrs (reference value: 0%).

As a reminder, the inhibition in vivo is the percentage by which the read-out fell short of the control.

Consider `COc1ccc2c(c1)c(CC(=O)O)c(C)n2C(=O)c1ccc(Cl)cc1` [INDOMETHACIN], for which the Survival in the experiment on Mus musculus [1] was 9.66 days. The T/C in the experiment with Mus musculus [2] is given as 100. The inhibition in vivo at 20 mg/kg in the experiment with Mus musculus [3] stood at 0%. The figures for the Activity in the experiment with Mus musculus [4] and in the experiment with Mus musculus [5] were 97 mg and 23 mg, respectively. The inhibition in vivo at 10 mg/kg in the experiment with Mus musculus [6] amounted to 74%.
